NR2E3 ag-1: human photoreceptor-specific nuclear receptor agonism | Q9Y5X4 | 360,000 tested, 0.35% active | AID 602229 | CHO-S Gal4-NCOR/VP16-NR2E3 two-hybrid, luciferase | inhibition of corepressor binding, % at 3.98 µM;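 active = inhibition above the mean of all tested compounds plus 3 SD, cut at about 70% in these data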;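 note: 0% = DMSO with NR2E3 transfected cells and 100% = cells lacking NR2E3 construct; higher means lower luciferase signal from less NR2E3 corepressor binding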
Rev-erbA mod: modulates human Rev-erb alpha binding to DNA; P20393; Rev-erbα–FITC-DNA binding, fluorescence polarization, 90 min; activity, % at 10 µM; 370,000 tested, 0.79% active;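 active = activity above about 14%, limit read from the data; passing the limit was not always enough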;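 note: 0% = DMSO wells with 35 nM protein and 100% = DMSO wells with 750 nM protein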
Neddyl block: cullin neddylation inhibition | TR-FRET cullin neddylation, biochemical | 360,000 tested, 0.58% active | calls only at 25 µM; in the data active = inhibition above about 36%
Target sequence (P61081 whole entry, looked up): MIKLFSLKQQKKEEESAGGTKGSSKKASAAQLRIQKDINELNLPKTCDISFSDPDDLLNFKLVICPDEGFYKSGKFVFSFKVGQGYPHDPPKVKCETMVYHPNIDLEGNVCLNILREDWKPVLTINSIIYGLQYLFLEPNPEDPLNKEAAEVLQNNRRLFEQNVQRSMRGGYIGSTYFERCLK
Target sequence (Q13564 whole entry, looked up): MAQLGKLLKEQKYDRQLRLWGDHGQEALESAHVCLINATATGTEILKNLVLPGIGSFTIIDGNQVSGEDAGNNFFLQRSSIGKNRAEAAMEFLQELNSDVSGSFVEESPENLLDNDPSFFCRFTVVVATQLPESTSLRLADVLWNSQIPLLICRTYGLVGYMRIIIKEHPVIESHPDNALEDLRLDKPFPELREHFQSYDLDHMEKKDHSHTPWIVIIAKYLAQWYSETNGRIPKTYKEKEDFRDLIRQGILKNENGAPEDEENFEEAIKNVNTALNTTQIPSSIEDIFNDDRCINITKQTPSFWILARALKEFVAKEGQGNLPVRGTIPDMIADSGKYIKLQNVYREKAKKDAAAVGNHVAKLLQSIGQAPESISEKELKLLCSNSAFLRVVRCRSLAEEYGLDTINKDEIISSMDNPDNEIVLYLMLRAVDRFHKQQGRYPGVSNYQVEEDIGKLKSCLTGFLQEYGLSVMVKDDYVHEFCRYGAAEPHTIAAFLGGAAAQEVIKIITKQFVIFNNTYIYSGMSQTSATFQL
NR2E3 ag-2: NR2E3 (human) agonism; GST-NR2E3/biotin-RetCOR TR-FRET, 1536-well; AID 2300; inhibition of corepressor binding, % at 4.78 µM; 320,000 tested, 0.12% active; Q9Y5X4;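 active = percent inhibition above the cutoff of mean plus 3 SD of all tested compounds, set per screening campaign, cut at about 20% in these data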;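 note: 0% = DMSO wells and 100% = biotin wells as full block of FRET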
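System: GST-NR2E3 and biotin-RetCOR proteins; probe or stimulus: 7 nM biotin-RetCOR; doses: compound at 4.8 µM, single dose; schedule: Compound–protein incubation for 5 h at 4 °C; detection: time-resolved FRET; read-out: percent inhibition; controls: biotin wells as high control, 0.6% DMSO wells as low control; format: 1536-well plates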
PG9 Ab binder: PG9 antibody binding by small molecule; TR-FRET gp120-PG9 antibody binding; inhibition, % at 6.7 µM; 360,000 tested, 0.43% active; AID 624416; in the data active = inhibition above about 8.5%
PG9 binder conf: PG9 antibody binding, confirmed; TR-FRET PG9 antibody binding, biochemical; inhibition, % at 6.7 µM; 1,500 tested, 90% active; shares compounds with PG9 Ab binder; in the data active = inhibition above about 9%
PGV04 Ab binding: PGV04 control antibody binding, counter-screen; inhibition, % at 6.7 µM; 1,500 tested, 95% active; shares compounds with PG9 Ab binder; TR-FRET PGV04 antibody-gp120 binding, biochemical; AID 651604; in the data active = inhibition above about 9.5%
Rev-erbA confirm: Rev-erb alpha (human) modulation, hit confirmation. 3,000 tested, 61% active. activation, % at 25 µM. shares compounds with Rev-erbA mod. AID 1259319. Rev-erb alpha FITC-DNA binding, fluorescence polarization, 90 min;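 active = activation at or above a set limit, or at least 3 SD above the negative control mean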;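 note: 0% = 35 nM protein with DMSO and 100% = 750 nM protein high control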
RORg DNA counter: counter-screen for Rev-erb alpha modulators: RORgamma DNA binding; shares compounds with Rev-erbA mod; 910 tested, 8% active; IC50, µM; purified RORgamma protein-FITC-DNA binding, fluorescence polarization; AID 1259320;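 active = Compounds whose fitted half-maximal concentration for disrupting protein-DNA binding is below 10 micromolar; the record names Rev-erb in its text, so the target is in doubt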
Numbers without * were called inactive; i = inactive; · = no result given. Hits are enriched below; roughly 2% of the tested compounds scored in any of these assays.

SMILES	NR2E3 ag-1	Rev-erbA mod	Neddyl block	NR2E3 ag-2	PG9 Ab binder	PG9 binder conf	PGV04 Ab binding	Rev-erbA confirm	others
CC(Oc1cc2oc(=O)c3c(c2cc1Cl)CCCC3)C(=O)NCc1cccnc1 (centres undefined)	-15	4	i	3	-2	·	·	·
O=C(O)CCC(=O)N1N=C(c2ccc(Br)cc2)CC1c1cccs1 (centres undefined)	-16	-6	i	-2	-2	·	·	·
COc1cccc(-c2cc(C(=O)Nc3cccnc3Cl)no2)c1	-11	11	·	-2	0	·	·	·
C=C1c2c(Cl)ccc(O)c2C(O)=C2C(=O)[C@]3(O)C(O)=C(C(N)=O)C(=O)[C@@H](N(C)C)[C@@H]3[C@@H](O)[C@H]12	·	-31	·	·	·	·	·	·
Cc1ccccc1N(C(=O)c1snc(C(N)=O)c1N)C(C(=O)NCc1ccccc1)c1ccc(O)cc1 (centres undefined)	1	19*	i	0	30*	31*	45*	-6
Cc1ccc(-c2nc3ncccc3o2)cc1NC(=O)COc1ccccc1	-6	22*	i	0	9.1*	13*	18*	9
CCOc1ccc2[nH]c3c(N4CCc5ccccc5C4)ncnc3c2c1	-3	2	·	4	-3	·	·	·
COc1ccc2cc(C#N)c(SCC(=O)NNC(=O)Cc3ccccc3)nc2c1	-12	38*	i	1	27*	24*	52*	12
CNc1nc(-c2c(C)n(C)c3ccc(OC)cc23)cs1	11	-2	i	-3	0	·	·	·
N#Cc1ccc(S(=O)(=O)N2CCCc3nc(-c4ccc(Br)cc4)ccc32)cc1	·	10	·	·	-1	·	·	·
COc1ccc2oc(C(=O)OCC(=O)N(C)C3CCS(=O)(=O)C3)c(C)c2c1 (centres undefined)	-3	3	·	-3	1	·	·	·
CCOC(=O)N1CCN(C(=O)C[C@H]2C[C@@]3(C(=O)OC)C(=C[C@H](C4CCCC4)O[C@@H]3C)N(Cc3ccc(Cl)cc3Cl)C2=O)CC1	·	7	·	·	·	·	·	·
CCOC(=O)c1c(NC(=O)COC(=O)CCOc2ccccc2C)sc(C(=O)NC)c1C	4	72*	i	13	31*	48*	57*	46*	RORg DNA counter=>40
O=C(COC(=O)c1cc(Br)ccc1O)Nc1cccnc1Cl	-28	66*	i	3	38*	13*	31*	39*	RORg DNA counter=>40
Nc1ncnc2c1ncn2[C@@H]1O[C@H](CNC(=O)[C@@H](N)C2CCCCC2)[C@@H](O)[C@H]1O	-17	-5	i	·	1	·	·	·
CCOC(=O)c1cc2sc(C)cc2n1CC(=O)NCCc1ccccc1	25	32*	i	-16	55*	49*	53*	13
Cc1cccc(C)c1NC(=O)CSc1nc(C)c(CC(=O)c2ccc(Br)cc2)c(C)c1C#N	-56	141*	i	-9	26*	53*	70*	78*
CSc1ccccc1CNC(=O)C1(C)CCCN1CC(C)C (centres undefined)	2	4	i	·	-1	·	·	·
CCN(CC)C(=O)c1ccc2c(=O)n(Cc3ccc4c(c3)OCO4)c(=S)[nH]c2c1	-3	29*	i	1	24*	4	9	11
CCOCCCn1c(=S)[nH]c2cc(C(=O)NCCc3ccccc3)ccc2c1=O	-37	43*	i	0	18*	23*	53*	31*	RORg DNA counter=i
Cc1cc(C)cc(OCc2nc3ncc(Br)cc3[nH]2)c1	-71	62*	i	4	34*	47*	63*	38*	RORg DNA counter=>40
